Results from PMC3237191 (FEBS letters, 2011).

What was measured:
DGKε (DGKε-His6) [1] = molecular target: T1, DGKε (DGKε-His6) (Homo sapiens, UniProt P52429); assay: Triton X-100/DOPC mixed micelle assay with [γ-32P]-ATP; format: biochemical; conditions: 0.1 mM ATP; 15 mM Triton X-100; 22.5 mol% DOPC; lysate
T1 sequence (P52429 1-567): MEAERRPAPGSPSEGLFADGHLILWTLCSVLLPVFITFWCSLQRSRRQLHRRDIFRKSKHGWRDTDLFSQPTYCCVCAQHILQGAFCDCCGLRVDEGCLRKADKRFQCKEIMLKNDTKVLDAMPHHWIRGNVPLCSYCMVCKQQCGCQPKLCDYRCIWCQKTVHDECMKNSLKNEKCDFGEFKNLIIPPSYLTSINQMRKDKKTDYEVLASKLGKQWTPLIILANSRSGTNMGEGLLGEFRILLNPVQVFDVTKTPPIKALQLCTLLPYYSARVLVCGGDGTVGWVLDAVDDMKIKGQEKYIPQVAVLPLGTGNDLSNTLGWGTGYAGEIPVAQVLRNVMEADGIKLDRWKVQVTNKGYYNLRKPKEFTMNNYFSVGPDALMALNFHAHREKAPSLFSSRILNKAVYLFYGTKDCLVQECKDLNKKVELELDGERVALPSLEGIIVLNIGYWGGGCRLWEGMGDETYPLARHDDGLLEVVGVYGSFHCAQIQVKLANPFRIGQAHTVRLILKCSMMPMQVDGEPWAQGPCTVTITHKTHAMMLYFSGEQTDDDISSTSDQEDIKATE
Procedure, shortened: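 Enzyme is the 100,000 g supernatant (30 min, 4 °C) of baculovirus-infected Sf21 cells expressing human DGKε-His6. Cells were lysed 10 min on ice in 1% NP-40, 20 mM Tris-HCl pH 7.5, 150 mM NaCl, 1 mM EDTA, phosphatase and protease inhibitors, then sonicated 5 min. DAG substrate was dried with DOPC into lipid films for the micelles, and DAG level was varied. Run in triplicate. Vmax and Km come from nonlinear regression of v0 versus [S] and from Hanes plots.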

DGKε (DGKε-His6) [2] = molecular target: T1, DGKε (DGKε-His6); assay: Triton X-100/DOPC mixed micelle assay with [γ-32P]-ATP, nonlinear regression; format: biochemical; conditions: competitive; substrate 18:0/20:4-DAG; 0.1 mM ATP; 15 mM Triton X-100; lysate
Procedure, shortened: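 DGKε-His6 was taken from the high-speed supernatant of NP-40-lysed, sonicated Sf21 cells infected with baculovirus. It phosphorylated 18:0/20:4-DAG or 20:4/20:4-DAG in Triton X-100/DOPC mixed micelles with [γ-32P]-ATP, with a phosphatidic acid species added as inhibitor. PA stock levels were set from measured phosphate content. Ki was fitted by nonlinear regression to a competitive inhibition model.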

| Km (mol%) (DGKε (DGKε-His6) [1]) | Ki, mol% (DGKε (DGKε-His6) [2]) | Structure (SMILES) |
| --- | --- | --- |
| 2.0 ± 0.7 mol% | – | CCCCC/C=C\C/C=C\C/C=C\C/C=C\CCCC(=O)O[C@@H](CO)COC(=O)CCCCCCCCCCCCCCCCC [18:0/20:4-DAG, 1-stearoyl-2-arachidonoyl-DAG] |
| 3.5 ± 0.4 mol% | – | CCCCC/C=C\C/C=C\CCCCCCCC(=O)OC[C@H](CO)OC(=O)CCCCCCC/C=C\C/C=C\CCCCC [18:2/18:2-DAG] |
| 2.0 ± 0.7 mol% | – | CCCCC/C=C\C/C=C\C/C=C\C/C=C\CCCC(=O)OC[C@H](CO)OC(=O)CCC/C=C\C/C=C\C/C=C\C/C=C\CCCCC [20:4/20:4-DAG, 1,2-diarachidonoyl-DAG] |
| – | 4.4 ± 1.0 mol% | CCCCC/C=C\C/C=C\C/C=C\C/C=C\CCCC(=O)OC[C@H](COP(=O)(O)O)OC(=O)CCC/C=C\C/C=C\C/C=C\C/C=C\CCCCC [20:4/20:4-PA] |
